Assay results gathered from unrelated publications.
Protocols differ between the studies behind these lines.
Target: Phosphatidylinositol 4,5-bisphosphate 3-kinase catalytic subunit gamma isoform (PIK3CG, Homo sapiens, UniProt P48736)

| Compound | observed | technique | concentration | remaining binding [%] |
| --- | --- | --- | --- | --- |
| COc1cnc(Nc2cccc(S(N)(=O)=O)c2)nc1N1CCN(c2ccccc2)C(=O)C1 | binding | competition with immobilised ligand | 1 µM | 34 |
| Cc1cnc(Nc2ccc(C(=O)N3CCC(N4CCCC4)CC3)cc2)nc1-c1cc2ccccc2s1 | binding | competition with immobilised ligand | 1 µM | 81 |
| N[C@@H]1CCN(c2nccc(-c3cnn4ncccc34)n2)C1 | binding |  | 1 µM | 100 |
| O=C(NCCCN1CCOCC1)c1ccc(Nc2ncc(Cl)c(-c3ccc(Cl)s3)n2)cc1 | binding | competition with immobilised ligand | 1 µM | 100 |
| CN(CCCC(F)(F)F)c1nccc(-c2cnn3ncccc23)n1 | binding |  | 1 µM | 100 |
| CN1CCN(c2cnc3c(C4CCN(C(=O)c5ccc(OC(F)(F)F)cc5N)CC4)ncnc3c2)CC1 | cell-free assay | competition with immobilised ligand | 1 µM | 95 |
| C=CC(=O)N1CCC(C(=O)NCC(=O)N2CCN(c3nc(-c4cnc(N)nc4C(F)F)nc(N4CCOCC4)n3)CC2)CC1 | binding | competition with immobilised ligand | 1 µM | 0.1 |
| C[C@@H](c1ccc(-n2cnc3c(N)ncnc32)cc1)N1CCc2nn(C)c(Cc3ccccc3)c2C1=O | binding | competition with immobilised ligand | 0.1 µM | 85 |
| Nc1ncc2c(n1)-c1c([nH]c3ccc(C#CC4CC4)cc13)CCCC2 | binding | competition with immobilised ligand | 1 µM | 77 |
| O=C(c1ccc(Nc2ncc(Cl)c(-c3ccc(Cl)s3)n2)cc1)N1CCC(N2CCCC2)CC1 | binding | competition with immobilised ligand | 1 µM | 90 |
| CN(c1nccc(-c2cnn3ncccc23)n1)C1CC1 | binding |  | 1 µM | 100 |
| CC(C)CC(=O)N1CCc2nc(-c3ccc(Br)cc3)nc(N(C)Cc3ccccc3)c2C1 | cell-free assay | competition with immobilised ligand | 0.1 µM | 100 |
| C[C@@H]1CCN(c2nccc(-c3cnn4ncccc34)n2)C1 | binding |  | 1 µM | 58 |
| Cn1cc(Cl)c2c(Oc3c(F)cc(Nc4cc(Cl)nc(N)n4)cc3F)ccnc21 | cell-free assay | competition with immobilised ligand | 0.1 µM | 82 |
| O=C(NCC1CCOCC1)c1n[nH]cc1NC(=O)c1c(F)cccc1F | binding | competition with immobilised ligand | 1 µM | 100 |
| CCCOc1ccc([C@H]2[C@H](C(=O)O)[C@@H](c3ccc4c(c3)OCO4)CN2CC(=O)Nc2c(CC)cccc2CC)cc1 | cell-free assay | competition with immobilised ligand | 1 µM | 68 |
| N#Cc1ccccc1CSc1nnc2c(n1)[nH]c1ccccc12 | binding | competition with immobilised ligand | 10 µM | 100 |
| C[C@@]1(Cc2ccc(C#N)cc2)C(=O)N(c2cc(Cl)cc(Cl)c2)c2ncc(C(=O)NC3(c4nc(C5CCC5)no4)CC3)n21 | cell-free assay | competition with immobilised ligand | 1 µM | 95 |
| Cc1cnn2ncc(-c3ccnc(N(C)C)n3)c2c1 | binding |  | 1 µM | 47 |
| N#Cc1ccc(Nc2ccc3[nH]c(=O)[nH]c3c2)c(Cl)c1 | cell-free assay | competition with immobilised ligand | 1 µM | 92 |
| c1cncc(-c2cccc(Nc3nccc(NC4CCCCC4)n3)c2)c1 | binding | competition with immobilised ligand | 10 µM | 69 |
| C[C@@H](c1cccc(C#N)c1)n1cc(Cl)cc(C(N)=O)c1=N | cell-free assay | competition with immobilised ligand | 1 µM | 100 |
| c1cnn2ncc(-c3ccnc(N4CCC45COC5)n3)c2c1 | binding |  | 1 µM | 74 |
